# Measured values from PMC9748978 (RSC Advances, 2022).
# Like-named read-outs stand apart in the source and are kept apart here.
# Experiments:
# [1] = assay type: in vitro ADME; details: pig skin; for CUM – cumulative permeation mass / Q – the percentage of the applied dose after 24 h: 24 h; for CUM – cumulative permeation mass / Q – the percentage of the applied dose after 24 h / J SS – steady-state flux / K m – skin partition coefficient / L T – lag time / K P – permeability coefficient: solution in 70% ethanol; for steady-state flux (JSS): from ethanol solution
# How it was run: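 Pig abdominal skin in Franz cells with 8 cm3 PBS (pH 7.4) acceptor at 37.0 ± 0.5 °C, stirred 400 rpm. Donor: 1 cm3 of about 5% solution (about 0.05 g cm−3) in 70% ethanol, stoppered. Acceptor sampled (0.3 cm3, buffer replaced) at 0.5–24 h and assayed by HPLC. Jss is the slope of cumulative mass versus time, and lag time is the x-intercept. Kp, D and Km are calculated from these. Mean ± SD, ANOVA/Tukey.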
# [2] = Accumulation in the skin after 24 h penetration; assay type: in vitro ADME, pig; details: after 24 h of penetration from solution, porcine skin
# How it was run: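 Franz diffusion cells with porcine abdominal skin, PBS (pH 7.4) acceptor at 37.0 ± 0.5 °C. After 24 h penetration the skin was removed, rinsed in PBS pH 7.4, dried at room temperature, weighed, cut to the 1 cm2 diffusion area and minced. It was then extracted in methanol for 24 h at 4 °C, homogenized 3 min and centrifuged at 3500 rpm for 5 min. Supernatant was assayed by HPLC, expressed as μg IBU per g skin.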
# [3] = compound, TG; cited from earlier work
# Tack = assay type: physicochemical; details: transdermal patch (cross-linked adhesive film containing the active ingredient)
# How it was run: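 Tested with a tensile testing machine per AFERA 4015. The patch has an acrylate copolymer adhesive matrix with the active substance added as an ethyl acetate solution, dosed on the basis of 200 mg per 140 cm2. It was coated at 250 μm on polyester film and cross-linked by UV after 10 min at 110 °C.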
# Solubility in water = assay type: physicochemical; details: 25 °C, 24 h
# [4] = n-octanol/water partition coefficient, shake flask method; assay type: physicochemical; details: n-octanol–water, 25 °C
# How it was run: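 10 mg of compound was shaken with 5 ml n-octanol-saturated water and 5 ml water-saturated n-octanol, stirred 3 h at 25 °C, and the layers were separated. Aqueous concentration was measured by HPLC. Octanol-layer concentration was taken as total minus aqueous. log P = log C0 − log Cw.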
# [5] = assay type: in vitro ADME, pig; details: from transdermal patch
# [6] = Thermogravimetric analysis; assay type: physicochemical; details: compound, TG
# How it was run: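 About 5 mg samples were heated from 25 to 1000 °C on a thermobalance under nitrogen (10 ml min−1) and under air (25 ml min−1). Onset decomposition temperature was read from TG curves and maximum decomposition temperature from DTG curves.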
Compound,CUM – cumulative permeation mass [1] [μg cm^−2],Q – the percentage of the applied dose after 24 h [1] [%],steady-state flux (JSS) [1] [μg IBU per cm^2 h],J SS – steady-state flux [1] [μg cm^−2],K m – skin partition coefficient [1],L T – lag time [1] [min],accumulation in the skin [2] [μg IBU per g skin],T max (maximum decomposition temperature) [3] [°C],T onset (the onset of the thermal degradation) [3] [°C],Tack (Tack) [N],Solubility in water (Solubility in water) [g dm^−3],Solubility in water (as ibuprofen) (Solubility in water) [g IBU per dm^3],log P [4],K P – permeability coefficient [1] [cm/h],delay time (lag time) [5],T max (maximum decomposition temperature) [6] [°C],T onset (the onset of the thermal degradation) [6] [°C]
"CC(C)Cc1ccc(C(C)C(=O)O)cc1 (racemic) [[IBU], (R,S)-Ibuprofen, reference compound]",133.35,9.33,25.87,25.87,0.281,2.582,725.49 ± 164.6184,218.7,189.8,–,–,–,–,–,–,–,–
"CC(C)Cc1ccc(C(C)C(=O)[O-])cc1.[Na+] (stereo not drawn) [[IBU][Na], sodium ibuprofenate]",–,–,–,–,–,–,–,–,–,0.05,–,–,–,–,–,–,–
"CC(C)Cc1ccc(C(C)C(=O)O)cc1.CCCOC(=O)[C@@H](N)Cc1ccccc1 [[PheOPr][IBU], L-phenylalanine propyl ester ibuprofenate]",454.86,15.80,28.01,28.01,0.200,1.705,602.86 ± 76.98,210.4,157.0,–,9.481 ± 0.066,4.596 ± 0.161,+1.021,19.606,about 1 h,–,–
"CC(C)Cc1ccc(C(C)C(=O)O)cc1.CCCOC(=O)[C@@H](N)Cc1c[nH]c2ccccc12 [[TrpOPr][IBU], L-tryptophan propyl ester ibuprofenate]",319.22,12.42,–,22.72,0.208,2.179,595.41 ± 76.32,–,–,–,9.396 ± 0.027,4.577 ± 0.037,+1.044,15.907,–,219.3,–
"CC(C)Cc1ccc(C(C)C(=O)O)cc1.CCCOC(=O)[C@@H](N)Cc1ccc(O)cc1 [[TyrOPr][IBU], L-tyrosine propyl ester ibuprofenate]",284.27,9.51,–,25.57,0.229,2.133,609.35 ± 106.07,–,–,–,8.569 ± 0.022,4.188 ± 0.065,+1.055,17.898,–,209.4,148.1
L-histidine propyl ester bis(ibuprofenate) [[HisOPr][IBU]],335.13,7.90,21.33,21.33,0.192,2.141,–,–,–,–,–,–,+0.963,14.918,–,212.5,157.5
